Experimental findings from ChEMBL document CHEMBL1147467, “Design and synthesis of oxadiazolidinediones as inhibitors of plasminogen activator inhibitor-1” (Bioorg Med Chem Lett, 2004) are described below.

pIC50: −log10 of the molar value.

One test has as its target T1, Plasminogen activator inhibitor 1 (Homo sapiens, UniProt P05121). The test can be described thus: In vitro concentration required for inhibition of tissue type plasminogen activator by plasminogen activator inhibitor-1 at concentration 25 um. The essentials:
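Recombinant human PAI-1 (140 nM) preincubated 1 h at room temperature with compound (1-100 µM final, ≤0.2% DMSO) in pH 6.6 buffer. Recombinant human tPA (70 nM; PAI-1:tPA 2:1) then added for 30 min, followed by the chromogenic tPA substrate Spectrozyme-tPA, with A405 read at 0 and 60 min.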
Target sequence in this assay (P05121 whole entry): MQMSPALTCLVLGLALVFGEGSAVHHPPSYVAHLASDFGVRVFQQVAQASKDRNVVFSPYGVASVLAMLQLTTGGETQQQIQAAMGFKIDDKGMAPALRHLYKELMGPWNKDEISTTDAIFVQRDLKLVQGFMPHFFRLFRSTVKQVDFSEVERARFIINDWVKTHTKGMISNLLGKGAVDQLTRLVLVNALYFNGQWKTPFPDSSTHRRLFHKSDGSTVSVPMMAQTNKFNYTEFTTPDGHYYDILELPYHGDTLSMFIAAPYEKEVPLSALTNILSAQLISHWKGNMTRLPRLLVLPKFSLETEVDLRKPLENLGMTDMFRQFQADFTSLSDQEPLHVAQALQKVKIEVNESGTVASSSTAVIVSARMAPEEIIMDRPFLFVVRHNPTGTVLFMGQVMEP
For `C/C(=C\Cn1oc(=O)[nH]c1=O)c1cccc(OCc2ccccc2-c2ccccc2)c1`, the pIC50 (in general, the negative decadic logarithm of the IC50, by convention in mol/L) is 5.64.
Same read-out and setting: with `O=c1[nH]c(=O)n(C/C=C/c2cc(OCc3ccc(Cl)cc3)cc(OCc3ccc(Cl)cc3)c2)o1` the figure was 5.68; with `C/C(=C/Cn1oc(=O)[nH]c1=O)c1cccc(COc2cc(C(F)(F)F)cc(C(F)(F)F)c2)c1`, 5.14; with `O=c1[nH]c(=O)n(C/C=C/c2cc(OCc3ccc(C(F)(F)F)cc3)cc(OCc3ccc(C(F)(F)F)cc3)c2)o1`, 5.60.
The same measure, in the same setting: to `O=c1[nH]c(=O)n(C/C=C/c2cc(OCc3ccc(Cl)c(Cl)c3)ccc2Cl)o1` belongs 5.42.
Still for that read-out and setting: to `C/C(=C\Cn1oc(=O)[nH]c1=O)c1cccc(COc2cc(C(F)(F)F)cc(C(F)(F)F)c2)c1` belongs 5.28; to `C/C(=C\Cn1oc(=O)[nH]c1=O)c1cccc(OCc2ccccn2)c1`, 4.62.
`COc1cc(/C=C/Cn2oc(=O)[nH]c2=O)ccc1OCc1ccc(Cl)c(Cl)c1` showed a pIC50 of 5.49.
The same measure, in the same setting: with `C/C(=C\Cn1oc(=O)[nH]c1=O)c1cccc(OCc2cc(C(F)(F)F)cc(C(F)(F)F)c2)c1` the figure was 5.03.

The next test has as its target T1, Plasminogen activator inhibitor 1. The test can be described thus: Inhibitory activity against plasminogen activator inhibitor-1.
As to `O=c1[nH]c(=O)n(C/C=C/c2ccc(OCc3cc(C(F)(F)F)cc(C(F)(F)F)c3)cc2)o1`, the pIC50 was 4.83.
Regarding `O=c1[nH]c(=O)n(C(CCc2ccc(OCc3cc(C(F)(F)F)cc(C(F)(F)F)c3)cc2)c2ccccc2)o1` (centres undefined), the pIC50 is 6.41.
Still for that read-out and setting: to `CCCCC(CCn1oc(=O)[nH]c1=O)c1cccc(Oc2cccc(C)c2)c1` (centres undefined) belongs 5.66; to `CC(/C=C/c1ccc(OCc2ccc(Cl)c(Cl)c2)cc1)n1oc(=O)[nH]c1=O` (centres undefined), 5.21; to `CC/C(=C\Cn1oc(=O)[nH]c1=O)c1ccc(OCc2cc(C(F)(F)F)cc(C(F)(F)F)c2)cc1`, 5.05.
For `CC(/C=C/c1ccc(OCc2cccc(C(F)(F)F)c2)cc1)n1oc(=O)[nH]c1=O` (centres undefined), the pIC50 is 5.24.
On the same count and under the same terms, to `CCCC/C(=C\Cn1oc(=O)[nH]c1=O)c1cccc(Oc2cc(Cl)cc(Cl)c2)c1` belongs 5.72; to `O=c1[nH]c(=O)n(C(CCc2ccc(OCc3cccc(Cl)c3)cc2)c2ccccc2)o1` (centres undefined), 6.17.

For another test the target is unchanged. The test can be described thus: In vitro inhibition of plasminogen activator inhibitor-1 at concentration 25 um.
Target sequence in this assay (P05121 whole entry, looked up): as the sequence (P05121 whole entry) above
For `C/C(=C\Cn1oc(=O)[nH]c1=O)c1cccc(OCc2ccccc2)c1`, the inhibition (commonly the share of the control response that was lost under treatment) was 24%.
Compound `C/C(=C\Cn1oc(=O)[nH]c1=O)c1cccc(OCc2cccc(C)c2)c1` had an inhibition of 37%.
